# In ChEMBL document CHEMBL4406862, “Chalcone derivatives targeting mitosis: synthesis, evaluation of antitumor activity and lipophilicity” (Eur J Med Chem, 2019):
# Activity calls are given as the source filed them. The calls are words filed in the database; no cut-off is given here.
# Columns and labels:
# MCF7 = test: Antiproliferative activity against human MCF7 cells assessed as reduction in cell viability incubated for 48 hrs by sulforhodamine B assay; assay type: functional; conditions: MCF7, 48 h
# Outline: (§1)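 Cells in RPMI-1640 with 5% FBS, 37 °C, 5% CO2; seeded 0.05×10^6 cells/well, 24 h, then two-fold serial dilutions from 0 to 150 μM (DMSO up to 0.25%) for 48 h. TCA fixation, SRB stain 30 min, dye solubilized in 10 mM Tris, absorbance 515 nm. GI50 from dose-response curve; mean ± SD, at least three independent experiments in duplicate.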
# [1] = Antiproliferative activity against human A375-C5 cells assessed as reduction in cell viability incubated for 48 hrs by sulforhodamine B assay; assay type: functional; conditions: A375-C5, 48 h; outline: as §1
# NCI-H460 [2] = test: Antiproliferative activity against human NCI-H460 cells assessed as reduction in cell viability incubated for 48 hrs by sulforhodamine B assay; assay type: functional; conditions: NCI-H460, 48 h; outline: as §1
# [3] = Lipophilicity, log k of compound in DMPC/buffer incubated for 30 mins by spectrophotometry; assay type: physicochemical; conditions: 0.5 h
# Outline: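 DMPC liposomes made by thin-film hydration in HEPES buffer, extruded at 40 °C. Fixed compound concentration with DMPC 50–1000 μM, incubated 30 min at 37 °C, pH 7.4; spectra 250–500 nm against compound-free references. Second-derivative values fitted (nonlinear least squares) versus lipid concentration to give Kp; lipid molar volume 0.66 L mol⁻¹; mean ± SD of at least three experiments.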
# [4] = n-Octanol/water partition coefficient, log P of the compound incubated for 30 mins by spectrophotometry; assay type: physicochemical
# NCI-H460 [5] = test: Induction of mitotic arrest in human NCI-H460 cells assessed as accumulation of bright round shape cells at 3 times of GI50 incubated for 15 hrs by phase contrast microscopy; assay type: functional, cell-based
# NCI-H460 [6] = test: Induction of mitotic arrest in human NCI-H460 cells assessed as condensed chromosome at 3 times of GI50 incubated for 15 hrs by DAPI staining based phase contrast microscopy; assay type: functional, cell-based
# Outline: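 NCI-H460 treated 15 h at 3×GI50; DAPI staining of DNA viewed to detect condensed chromosomes of mitotic cells.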
# NCI-H460 [7] = test: Induction of mitotic arrest in human NCI-H460 cells assessed as mitotic index at 3 times of GI50 incubated for 15 hrs by DAPI staining based phase contrast microscopy (reference value: 11.3 %); assay type: functional
# NCI-H460 [8] = test: Induction of mitotic arrest in human NCI-H460 cells assessed as abnormal mitotic spindle morphology at 3 times of GI50 incubated for 15 hrs by immunostaining based fluorescence microscopy; assay type: functional, cell-based
# Outline: (§2)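 NCI-H460 on poly-L-lysine coverslips treated 15 h at 3×GI50; fixed in 2% paraformaldehyde, 0.5% Triton X-100 permeabilization, 10% FBS blocking; mouse anti-α-tubulin (1:2500) then Alexa Fluor 488 secondary (1:1500); DAPI 2 µg/mL. Fluorescence microscopy of spindles; multipolar spindles as percentage of total spindles; mean ± SD, three independent experiments.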
# NCI-H460 [9] = test: Induction of mitotic arrest in human NCI-H460 cells assessed as decrease in chromosome align at metaphase plate at 3 times of GI50 incubated for 15 hrs by DAPI staining based fluorescence microscopy; assay type: functional, cell-based; outline: as §2
# NCI-H460 [10] = test: Induction of mitotic arrest in human NCI-H460 cells assessed as accumulation of bright round shape cells at 1 uM incubated for 15 hrs by phase contrast microscopy; assay type: functional, cell-based
# NCI-H460 [11] = test: Induction of mitotic arrest in human NCI-H460 cells assessed as mitotic index 1 uM incubated for 15 hrs by DAPI staining based phase contrast microscopy (reference value: 11.3 %); assay type: functional
# NCI-H460 [12] = test: Cytotoxicity against human NCI-H460 cells assessed as reduction in cell viability at 25 nM incubated for 48 hrs by MTT assay; assay type: functional, cell-based
# Outline: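 MTT 0.5 mg/ml in serum-free medium 4 h; formazan dissolved in isopropanol/Triton/HCl 2 h; absorbance 570 nm. Viability relative to untreated cells; mean ± SD of at least three independent experiments.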
SMILES,GI50 (MCF7),GI50 [1],GI50 (NCI-H460 [2]),log Kp [3],logP at 0.5 h [4],Activity (NCI-H460 [5]),Activity (NCI-H460 [6]),Activity (NCI-H460 [7]),Activity (NCI-H460 [8]),Activity (NCI-H460 [9]),Activity (NCI-H460 [10]),Activity (NCI-H460 [11]),Activity (NCI-H460 [12])
O=C(/C=C/c1cc(Cl)cc(Cl)c1)c1cccs1,11.7 µM,5.38 µM,8.34 µM,4.33,4.38,–,–,–,–,–,–,–,–
COc1cc(OC)c(OC)cc1/C=C/C(=O)c1cc(C)cs1,10.1 µM,6.96 µM,7.48 µM,3.6,3.31,–,–,–,–,–,–,–,–
COc1cc(/C=C/C(=O)c2cc3ccccc3s2)cc(OC)c1OC,6.89 µM,6.9 µM,6.61 µM,3.68,4.19,Active,Active,25.8 - 49.37%,Active,Active,–,–,–
COc1cc(/C=C/C(=O)c2ccc(OC)c(OC)c2)cc(OC)c1,6.49 µM,3.45 µM,10.8 µM,3.29,3.35,–,–,–,–,–,–,–,–
COc1cc(/C=C/C(=O)c2cccs2)cc(OC)c1,7.7 µM,4.15 µM,7.12 µM,3.41,3.14,–,–,–,–,–,–,–,–
COc1cc(/C=C/C(=O)c2cc(C)cs2)cc(OC)c1OC,3.26 µM,3.21 µM,3.02 µM,3.54,3.29,–,–,–,–,–,–,–,–
COC(=O)Nc1nc2cc(C(=O)c3cccs3)ccc2[nH]1 [NOCODAZOLE],–,–,–,–,–,–,–,–,–,–,Active,73.1%,–
COc1cc(-c2cc(-c3cccs3)n[nH]2)cc(OC)c1OC,> 37.5 µM,> 37.5 µM,> 37.5 µM,3.16,2.99,–,–,–,–,–,–,–,–
COc1cc(OC)c(OC)cc1/C=C/C(=O)c1ccc(OC)c(OC)c1,8.52 µM,7.1 µM,8.74 µM,3.35,3.24,–,–,–,–,–,–,–,–
COc1cc(C2OC2C(=O)c2cccs2)cc(OC)c1OC (stereo not drawn),59.9 µM,38.5 µM,61.8 µM,2.8,2.51,–,–,–,–,–,–,–,–
COc1ccc(/C=C/C(=O)c2ccc(OC)c(OC)c2)cc1OC,13.2 µM,3.81 µM,8.95 µM,3.51,3.27,–,–,–,–,–,–,–,–
COc1cc(C2OC2C(=O)c2cc(C)cs2)cc(OC)c1OC (stereo not drawn),14 µM,6.63 µM,16.9 µM,3.75,2.5,–,–,–,–,–,–,–,–
COc1ccc(/C=C/C(=O)c2cc(C)cs2)cc1OC,10.8 µM,11.3 µM,15.3 µM,3.72,3.4,–,–,–,–,–,–,–,–
O=C(/C=C/c1ccc(Cl)c(Cl)c1)c1cccs1,12.1 µM,7.25 µM,8.44 µM,2.77,4.35,–,–,–,–,–,–,–,–
COc1cc(/C=C/C(=O)c2cc3cccc(O)c3o2)cc(OC)c1OC,9.75 µM,8.57 µM,8.35 µM,4.29,3.22,Active,Active,25.8 - 49.37%,Active,Active,–,–,–
COc1ccc(C(=O)/C=C/c2cc(OC)c(OC)c(OC)c2)cc1OC,3.97 µM,2.89 µM,5.6 µM,3.3,3.22,–,–,–,–,–,–,–,–
COc1ccc(C(=O)/C=C/c2cc(Cl)cc(Cl)c2)cc1OC,8.41 µM,4.51 µM,9.61 µM,4.1,4.54,–,–,–,–,–,–,–,–
COc1ccc(C(=O)/C=C/c2ccc(Cl)c(Cl)c2)cc1OC,15.1 µM,4.14 µM,27.7 µM,3.14,4.52,–,–,–,–,–,–,–,–
CC(=O)O[C@H]1C(=O)[C@@]2(C)[C@H]([C@H](OC(=O)c3ccccc3)[C@]3(O)C[C@H](OC(=O)[C@H](O)[C@@H](NC(=O)c4ccccc4)c4ccccc4)C(C)=C1C3(C)C)[C@]1(OC(C)=O)CO[C@@H]1C[C@@H]2O,–,–,–,–,–,–,–,–,–,–,–,–,inactive
COc1cc(-c2cc(-c3cc(C)cs3)n[nH]2)cc(OC)c1OC,16.3 µM,16.1 µM,16.1 µM,4.04,3.27,–,–,–,–,–,–,–,–
COc1cc(/C=C/C(=O)c2cc(C)cs2)cc(OC)c1,4.28 µM,3.33 µM,4.44 µM,3.52,3.43,–,–,–,–,–,–,–,–
Cc1csc(C(=O)/C=C/c2ccc(Cl)c(Cl)c2)c1,22.5 µM,12.1 µM,15.5 µM,2.8,4.65,–,–,–,–,–,–,–,–
COc1cc(OC)c(OC)cc1/C=C/C(=O)c1cccs1,12.6 µM,11.1 µM,13.6 µM,3.49,3.02,–,–,–,–,–,–,–,–
Cc1csc(C(=O)/C=C/c2cc(Cl)cc(Cl)c2)c1,12.2 µM,7.14 µM,11.8 µM,4.43,4.67,–,–,–,–,–,–,–,–
COc1cc(/C=C/C(=O)c2cccs2)cc(OC)c1OC,5.95 µM,3.63 µM,5.06 µM,3.49,2.99,–,–,–,–,–,–,–,–
COc1ccc(/C=C/C(=O)c2cccs2)cc1OC,23.9 µM,17.8 µM,17.8 µM,3.62,3.07,–,–,–,–,–,–,–,–
